{
  "source": "ChEMBL document CHEMBL1124444",
  "about": "“Hydroxyacetophenone-derived antagonists of the peptidoleukotrienes” (1989)",
  "key": {"Cavia porcellus [1]": {"organism": "Cavia porcellus", "assay": "Percent inhibition of the leukotriene D4 (LTD4)-induced contraction of guinea pig tracheal spirals at 3.3 uM concentration", "type": "functional", "conditions": "Trachea, in the assay text read “leukotriene E4 (LTE4)” for “leukotriene D4 (LTD4)”", "how_it_was_run": "(§1)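 Guinea pig tracheal spirals were split into paired sections in 10 mL baths of modified Krebs at 37 °C, gassed with 95% O₂/5% CO₂, under 2 g resting tension. After 60 min equilibration (washes every 15 min), reproducible contractions to 8 nM LTD₄ or 8 nM LTE₄ were obtained. Compound was added for 10 min, then agonist challenge repeated; percent inhibition is relative to the vehicle-treated paired section.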"}, "Cavia porcellus [2]": {"organism": "Cavia porcellus", "assay": "Percent inhibition of the leukotriene E4 (LTE4)-induced contraction of guinea pig tracheal spirals at 10 uM concentration", "type": "functional", "conditions": "Trachea", "how_it_was_run": "as §1"}, "Cavia porcellus [3]": {"organism": "Cavia porcellus", "assay": "Percent inhibition of the leukotriene E4 (LTE4)-induced contraction of guinea pig tracheal spirals at 1 uM concentration", "conditions": "Trachea"}, "Cavia porcellus [4]": {"organism": "Cavia porcellus", "assay": "Percent inhibition of the leukotriene D4 (LTD4)-induced contraction of guinea pig tracheal spirals at 4 uM concentration", "type": "functional", "conditions": "Trachea", "how_it_was_run": "as §1"}, "Cavia porcellus [5]": {"organism": "Cavia porcellus", "assay": "Inhibition of the leukotriene D4 (LTD4)-induced contraction of guinea pig tracheal spirals at 10 uM concentration", "type": "functional", "conditions": "Trachea", "how_it_was_run": "as §1"}, "Cavia porcellus [6]": {"organism": "Cavia porcellus", "assay": "Percent inhibition of the leukotriene E4 (LTE4)-induced contraction of guinea pig tracheal spirals at 10 uM concentration; NS means data was not statistically significant.", "type": "functional", "conditions": "Trachea", "how_it_was_run": "as §1"}, "Cavia porcellus [7]": {"organism": "Cavia porcellus", "assay": "Percent inhibition of the leukotriene D4 (LTD4)-induced contraction of guinea pig tracheal spirals at 50 uM concentration", "type": "functional", "conditions": "Trachea", "how_it_was_run": "as §1"}, "Cavia porcellus [8]": {"organism": "Cavia porcellus", "assay": "Percent inhibition of the leukotriene E4 (LTE4)-induced contraction of guinea pig tracheal spirals at 10 uM concentration; NS means data was not statistically significant", "conditions": "Trachea"}, "Cavia porcellus [9]": {"tested_on": "Cavia porcellus", "assay": "Compound (50 mg/kg, intraperitoneally) was tested in spontaneously breathing, conscious guinea pigs challenged with aerosolized LTD4 (60-min pretreatment)", "type": "functional"}, "[10]": {"target": "T1, Cysteinyl leukotriene receptor 1 (Cavia porcellus) (UniProt Q2NNR5)", "T1 sequence (whole entry)": "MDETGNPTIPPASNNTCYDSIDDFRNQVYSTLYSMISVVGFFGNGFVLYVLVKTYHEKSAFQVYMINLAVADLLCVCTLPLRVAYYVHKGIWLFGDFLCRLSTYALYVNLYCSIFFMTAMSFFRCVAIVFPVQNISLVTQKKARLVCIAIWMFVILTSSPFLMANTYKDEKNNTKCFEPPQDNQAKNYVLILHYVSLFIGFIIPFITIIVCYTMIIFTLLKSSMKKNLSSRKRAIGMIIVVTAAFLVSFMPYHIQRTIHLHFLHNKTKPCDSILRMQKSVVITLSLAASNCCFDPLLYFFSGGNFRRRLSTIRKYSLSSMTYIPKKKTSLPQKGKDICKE", "assay": "Dissociation constant (KB) […] was evaluated in vitro in isolated guinea pig tracheal strips"}},
  "data": [
    {"smiles": "CCCc1c(OCc2ccc(-c3nn[nH]n3)cc2)ccc(C(C)=O)c1O", "values": [
      {"measurement": "inhibition at 3.3 µM", "setting": "Cavia porcellus [1]", "result": 76, "unit": "%"}
    ]},
    {"smiles": "CCCCCCOc1c(C(C)=O)ccc(OCc2ccc(C(=O)O)cc2OC)c1CCC", "values": [
      {"measurement": "inhibition at 10 µM", "setting": "Cavia porcellus [2]", "result": 22, "unit": "%"}
    ]},
    {"smiles": "CCCc1c(OCc2ccc(NC(=O)c3ccccc3C(=O)O)cc2)ccc(C(C)=O)c1O", "values": [
      {"measurement": "inhibition at 1 µM", "setting": "Cavia porcellus [3]", "result": 49, "unit": "%"}
    ]},
    {"smiles": "CCCc1c(OCc2ccc(OC)c(/C=C/C(=O)O)c2)ccc(C(C)=O)c1O", "values": [
      {"measurement": "inhibition at 4 µM", "setting": "Cavia porcellus [4]", "result": 63, "unit": "%"}
    ]},
    {"smiles": "CCCc1c(OCc2cc(Br)c(C(=O)O)cc2OC)ccc(C(C)=O)c1O", "values": [
      {"measurement": "inhibition at 10 µM", "setting": "Cavia porcellus [5]", "result": 43, "unit": "%"}
    ]},
    {"smiles": "CCCc1c(OCc2ccc(C(=O)O)cc2OC)ccc2c(=O)ccoc12", "values": [
      {"measurement": "inhibition at 10 µM", "setting": "Cavia porcellus [5]", "result": 44, "unit": "%"}
    ]},
    {"smiles": "CCCc1c(OCCCCSCC(=O)O)ccc(C(C)=O)c1O", "values": [
      {"measurement": "inhibition at 10 µM", "setting": "Cavia porcellus [5]", "result": 75, "unit": "%"}
    ]},
    {"smiles": "CCCc1c(OCc2ccc(C(=O)OC)cc2OCCCn2cnnn2)ccc(C(C)=O)c1O", "values": [
      {"measurement": "inhibition at 10 µM", "setting": "Cavia porcellus [5]", "result": 75, "unit": "%"}
    ]},
    {"smiles": "CCCc1c(OCc2cccc(NS(=O)(=O)c3ccccc3)c2)ccc(C(C)=O)c1O", "values": [
      {"measurement": "inhibition", "setting": "Cavia porcellus [6]", "result": "Not statistically significant"}
    ]},
    {"smiles": "CCCc1c(OCc2ccc(C(=O)O)cc2OC)ccc2c(/C=C/c3ccccc3)cc(=O)oc12", "values": [
      {"measurement": "inhibition at 10 µM", "setting": "Cavia porcellus [2]", "result": 7, "unit": "%"}
    ]},
    {"smiles": "CCCc1c(OCC(O)CSCC(=O)O)ccc(C(C)=O)c1O", "note": "(stereo unspecified)", "values": [
      {"measurement": "inhibition at 50 µM", "setting": "Cavia porcellus [7]", "result": 44, "unit": "%"},
      {"measurement": "inhibition at 10 µM", "setting": "Cavia porcellus [5]", "result": 19, "unit": "%"}
    ]},
    {"smiles": "CCCc1c(OCc2ccc(C(=O)O)cc2OC)ccc(-c2ccc3ccccc3n2)c1O", "values": [
      {"measurement": "inhibition", "setting": "Cavia porcellus [6]", "result": "Not statistically significant"}
    ]},
    {"smiles": "CCCc1c(OCc2ccc(C(=O)O)cc2OC)ccc(C(=O)N2CCCC2)c1O", "values": [
      {"measurement": "inhibition at 50 µM", "setting": "Cavia porcellus [7]", "result": 90, "unit": "%"},
      {"measurement": "inhibition at 10 µM", "setting": "Cavia porcellus [5]", "result": 37, "unit": "%"}
    ]},
    {"smiles": "CCCN(C(=O)c1ccc(C(=O)O)cc1)c1ccc(C(C)=O)c(O)c1", "values": [
      {"measurement": "inhibition", "setting": "Cavia porcellus [6]", "result": "Not statistically significant"}
    ]},
    {"smiles": "CCCc1ccccc1OCc1ccc(C(=O)O)cc1OC", "values": [
      {"measurement": "inhibition at 50 µM", "setting": "Cavia porcellus [7]", "result": 81, "unit": "%"},
      {"measurement": "inhibition at 10 µM", "setting": "Cavia porcellus [5]", "result": 25, "unit": "%"}
    ]},
    {"smiles": "C=CCc1c(OCc2ccc(C(=O)O)cc2OC)ccc(C(C)=O)c1O", "values": [
      {"measurement": "inhibition at 10 µM", "setting": "Cavia porcellus [2]", "result": 100, "unit": "%"}
    ]},
    {"smiles": "CCCNc1c(C(C)=O)ccc(OCc2ccc(C(=O)O)cc2OC)c1CCC", "values": [
      {"measurement": "inhibition at 10 µM", "setting": "Cavia porcellus [2]", "result": 61, "unit": "%"}
    ]},
    {"smiles": "COc1cc(C(=O)O)ccc1CNc1ccc(C(C)=O)c(O)c1", "values": [
      {"measurement": "inhibition", "setting": "Cavia porcellus [6]", "result": "Not statistically significant"}
    ]},
    {"smiles": "CCCc1c(OCc2ccc(C(=O)NO)cc2OC)ccc(C(C)=O)c1O", "values": [
      {"measurement": "inhibition at 10 µM", "setting": "Cavia porcellus [5]", "result": 65, "unit": "%"}
    ]},
    {"smiles": "C=CCc1c(OCc2ccc(C(=O)O)cc2OC)cc2oc(-c3ccccc3)cc(=O)c2c1O", "values": [
      {"measurement": "inhibition", "setting": "Cavia porcellus [6]", "result": "Not statistically significant"}
    ]},
    {"smiles": "CCCc1c(OCc2ccc(C(=O)O)cc2OC)ccc(C(=O)c2ccccc2)c1O", "values": [
      {"measurement": "inhibition at 50 µM", "setting": "Cavia porcellus [7]", "result": 20, "unit": "%"},
      {"measurement": "inhibition", "setting": "Cavia porcellus [8]", "result": "Not statistically significant"}
    ]},
    {"smiles": "CCCc1cc(C(C)O)ccc1OCc1ccc(C(=O)O)cc1OC", "note": "(stereo unspecified)", "values": [
      {"measurement": "inhibition at 10 µM", "setting": "Cavia porcellus [5]", "result": 44, "unit": "%"}
    ]},
    {"smiles": "CCCc1cc(C(C)=O)ccc1OCc1ccc(C(=O)O)cc1OC", "values": [
      {"measurement": "inhibition at 10 µM", "setting": "Cavia porcellus [5]", "result": 67, "unit": "%"}
    ]},
    {"smiles": "CCCc1c(OCc2ccc(C(=O)NS(=O)(=O)c3ccccc3)cc2OC)ccc(C(C)=O)c1O", "values": [
      {"measurement": "inhibition", "setting": "Cavia porcellus [6]", "result": "Not statistically significant"}
    ]},
    {"smiles": "CCCCCCNC(=O)c1ccc(OCc2ccc(C(=O)O)cc2OC)c(CCC)c1O", "values": [
      {"measurement": "inhibition at 50 µM", "setting": "Cavia porcellus [7]", "result": 27, "unit": "%"}
    ]},
    {"smiles": "CCCc1c(OCc2ccc(C(=O)O)cc2)ccc(C(C)=O)c1O", "values": [
      {"measurement": "inhibition at 10 µM", "setting": "Cavia porcellus [5]", "result": 100, "unit": "%"},
      {"measurement": "inhibition at 4 µM", "setting": "Cavia porcellus [4]", "result": 36, "unit": "%"}
    ]},
    {"smiles": "CCCc1c(OCc2ccc(C(=O)O)cc2OC)ccc(C(=O)Nc2ccccc2)c1O", "values": [
      {"measurement": "inhibition at 10 µM", "setting": "Cavia porcellus [5]", "result": 25, "unit": "%"}
    ]},
    {"smiles": "CCCc1c(NC(=O)c2ccc(C(=O)O)cc2OC)ccc(C(C)=O)c1O", "values": [
      {"measurement": "inhibition", "setting": "Cavia porcellus [8]", "result": "Not statistically significant"}
    ]},
    {"smiles": "CCCc1c(OCc2ccc(C(=O)O)cc2OCCCC#N)ccc(C(C)=O)c1O", "values": [
      {"measurement": "inhibition at 3.3 µM", "setting": "Cavia porcellus [1]", "result": 78, "unit": "%"}
    ]},
    {"smiles": "COc1cc(C(=O)O)ccc1COc1ccc(C(C)=O)c(O)c1C", "values": [
      {"measurement": "Protection", "setting": "Cavia porcellus [9]", "result": 17, "unit": "%"},
      {"measurement": "Kb", "setting": "[10]", "result": 0.85, "unit": "µM"},
      {"measurement": "inhibition at 10 µM", "setting": "Cavia porcellus [5]", "result": 73, "unit": "%"},
      {"measurement": "inhibition at 4 µM", "setting": "Cavia porcellus [4]", "result": 33, "unit": "%"}
    ]},
    {"smiles": "CCCCCC(=O)c1ccc(OCc2ccc(C(=O)O)cc2OC)c(CCC)c1O", "values": [
      {"measurement": "inhibition at 50 µM", "setting": "Cavia porcellus [7]", "result": 20, "unit": "%"}
    ]},
    {"smiles": "COc1cc(C(=O)O)ccc1COc1ccc(C(C)=O)c(O)c1CCCC(C)=O", "values": [
      {"measurement": "inhibition at 10 µM", "setting": "Cavia porcellus [2]", "result": 21, "unit": "%"}
    ]},
    {"smiles": "COc1cc(C(=O)O)ccc1COc1cc(O)c2c(=O)ccn(C)c2c1", "values": [
      {"measurement": "inhibition", "setting": "Cavia porcellus [6]", "result": "Not statistically significant"}
    ]},
    {"smiles": "CCCc1cc2ccccc2cc1OCc1ccc(C(=O)O)cc1OC", "values": [
      {"measurement": "inhibition at 10 µM", "setting": "Cavia porcellus [2]", "result": 51, "unit": "%"}
    ]},
    {"smiles": "CCCc1c(OCc2ccc(/C=C/C(=O)Nc3nn[nH]n3)cc2)ccc(C(C)=O)c1O", "values": [
      {"measurement": "inhibition", "setting": "Cavia porcellus [6]", "result": "Not statistically significant"}
    ]},
    {"smiles": "CCCc1c(OCC(=O)c2ccc(C(=O)O)cc2)ccc(C(C)=O)c1O", "values": [
      {"measurement": "inhibition at 10 µM", "setting": "Cavia porcellus [5]", "result": 66, "unit": "%"}
    ]},
    {"smiles": "CCCc1c(OCc2ccc(-c3nn[nH]n3)c(Br)c2)ccc(C(C)=O)c1O", "values": [
      {"measurement": "inhibition at 3.3 µM", "setting": "Cavia porcellus [1]", "result": 66, "unit": "%"}
    ]},
    {"smiles": "CCCCOC(=O)c1ccc(OCc2ccc(C(=O)O)cc2OC)c(CCC)c1O", "values": [
      {"measurement": "inhibition", "setting": "Cavia porcellus [6]", "result": "Not statistically significant"}
    ]}
  ]
}
